Results: ChEMBL document CHEMBL4118271, “Synthesis and antitumor activity of novel 6,7,8-trimethoxy N-aryl-substituted-4-aminoquinazoline derivatives” (Bioorg Med Chem Lett, 2018)
The source made the active and inactive calls. The rule behind the calls is not given here.

Experiments:
SGC-7901 [1] = assay: Anticancer activity against human SGC7901 cells after 72 hrs by MTT assay; assay type: functional, cell-based; details: SGC-7901, 72 h
SGC-7901 [2] = assay: Antiproliferative activity against human SGC7901 cells assessed as formation of apoptotic bodies at 10 uM after 48 to 72 hrs by inverted microscopic analysis; assay type: functional, cell-based
How it was run: (§1)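 SGC7901 cells were seeded and allowed 24 h to settle, then exposed to 0.1% (v/v) DMSO vehicle, to test agent at 1 or 10 μM, or to epirubicin at 1 or 10 μM. Exposure lasted 24, 48 and 72 h. Morphology (shrinkage, size, apoptotic bodies, breakdown) was then observed microscopically.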

SGC-7901 [3] = assay: Induction of morphological changes in human SGC7901 cells assessed as induction of cell shrinking at 10 uM after 48 to 72 hrs by inverted microscopic analysis; assay type: functional, cell-based; how it was run: as §1
SGC-7901 [4] = assay: Anticancer activity against human SGC7901 cells at 1 to 10 uM after 72 hrs by MTT assay; assay type: functional, cell-based
How it was run: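 Growth inhibition of SGC7901 gastric cancer cells tested at single concentrations of 10 and 1 μM for 72 h, read out by MTT assay. Epirubicin served as the positive control at the same concentrations.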

SGC-7901 [5] = assay: Induction of morphological changes in human SGC7901 cells at 1 uM after 24 hrs by inverted microscopic analysis; assay type: functional, cell-based; how it was run: as §1
SGC-7901 [6] = assay: Induction of morphological changes in human SGC7901 cells assessed as reduction in cell size at 10 uM after 48 to 72 hrs by inverted microscopic analysis; assay type: functional, cell-based; how it was run: as §1
[7] = molecular target: Mitogen-activated protein kinase; ERK1/ERK2 (Homo sapiens) (UniProt P27361+P28482); assay: Inhibition of EGF-induced ERK1/2 phosphorylation in human SGC7901 cells incubated for 30 mins post 10 min EGF stimulation by Western blot analysis; assay type: cell-based
Chain of Mitogen-activated protein kinase; ERK1/ERK2 (Homo sapiens) (P27361 whole entry, looked up): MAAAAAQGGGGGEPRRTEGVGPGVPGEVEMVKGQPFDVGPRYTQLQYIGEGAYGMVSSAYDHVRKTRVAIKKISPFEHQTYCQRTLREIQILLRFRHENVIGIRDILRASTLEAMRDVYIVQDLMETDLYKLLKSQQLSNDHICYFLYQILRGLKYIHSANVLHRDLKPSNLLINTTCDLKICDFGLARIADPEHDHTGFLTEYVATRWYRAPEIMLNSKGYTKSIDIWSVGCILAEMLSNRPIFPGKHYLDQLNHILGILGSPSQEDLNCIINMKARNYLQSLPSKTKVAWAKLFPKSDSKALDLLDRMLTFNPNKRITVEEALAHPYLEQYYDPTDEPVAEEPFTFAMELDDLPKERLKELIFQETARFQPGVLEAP
Chain of Mitogen-activated protein kinase; ERK1/ERK2 (Homo sapiens) (P28482 whole entry, looked up): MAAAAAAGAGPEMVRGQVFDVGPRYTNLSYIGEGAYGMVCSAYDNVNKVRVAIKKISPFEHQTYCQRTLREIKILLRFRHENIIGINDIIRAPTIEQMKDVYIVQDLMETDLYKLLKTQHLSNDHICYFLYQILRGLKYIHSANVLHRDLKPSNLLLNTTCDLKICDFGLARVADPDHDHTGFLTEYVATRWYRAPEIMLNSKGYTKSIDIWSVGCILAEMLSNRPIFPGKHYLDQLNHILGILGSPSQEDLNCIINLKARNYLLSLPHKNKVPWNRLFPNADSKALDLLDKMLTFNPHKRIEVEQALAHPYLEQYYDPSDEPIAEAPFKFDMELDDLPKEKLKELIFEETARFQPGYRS
How it was run: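 SGC7901 cells were grown in RPMI 1640 with 10% serum to 80% confluency and stimulated with 40 ng/ml EGF for 10 min. They were then treated for 30 min with 0.1% (v/v) DMSO or test agent at 1, 10, 20 or 40 μM. Lysates were run on SDS-PAGE and blotted for phospho-ERK1/2, with actin as loading control, ECL detection and densitometry. Three independent experiments were run.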

SGC-7901 [8] = assay: Induction of morphological changes in human SGC7901 cells assessed as induction of cell break at 1 and 10 uM after 24 to 72 hrs by inverted microscopic analysis; assay type: functional, cell-based; how it was run: as §1

IC50 (SGC-7901 [1]) | SMILES | other results
5.42 µM | COc1cc2c(Nc3ccc(F)c(Cl)c3)ncnc2c(OC)c1OC | –
> 30 µM | COc1cc2c(Nc3ccc(C(F)(F)F)cc3)ncnc2c(OC)c1OC | –
0.434 µM | COc1cc2c(Nc3ccc(B(O)O)cc3)ncnc2c(OC)c1OC | Activity (SGC-7901 [2]): Active; Activity (SGC-7901 [3]): Active; Activity (SGC-7901 [4]): Active; Activity (SGC-7901 [5]): inactive; Activity (SGC-7901 [6]): Active; inhibition [7]: Dose-dependent effect
18.4 µM | COc1cc2c(Nc3cc(Br)ccc3F)ncnc2c(OC)c1OC | –
8.64 µM | COc1cc2c(Nc3cccc(I)c3)ncnc2c(OC)c1OC | –
10.3 µM | COc1cc2c(Nc3cc(C(F)(F)F)ccc3F)ncnc2c(OC)c1OC | –
> 30 µM | COc1cc2c(Nc3ccc(Br)c(F)c3)ncnc2c(OC)c1OC | –
5.16 µM | COc1cccc2c1C(=O)c1c(O)c3c(c(O)c1C2=O)C[C@@](O)(C(=O)CO)C[C@@H]3O[C@H]1C[C@H](N)[C@@H](O)[C@H](C)O1 [EPIRUBICIN] | Activity (SGC-7901 [8]): Active
15 µM | COc1cc2c(Nc3ccc(Br)c(Cl)c3F)ncnc2c(OC)c1OC | –
> 30 µM | COc1cc2c(Nc3cccc(Br)c3F)ncnc2c(OC)c1OC | –
5.82 µM | C#Cc1cccc(Nc2ncnc3c(OC)c(OC)c(OC)cc23)c1 | –
> 30 µM | COc1cc2c(Nc3cccc(F)c3F)ncnc2c(OC)c1OC | –
> 30 µM | COc1cc2c(Nc3cccc(Cl)c3F)ncnc2c(OC)c1OC | –
> 30 µM | COc1cc2c(Nc3cccc(C(F)(F)F)c3)ncnc2c(OC)c1OC | –
> 30 µM | COc1cc2c(Nc3ccc(F)c(Cl)c3F)ncnc2c(OC)c1OC | –
